Compounds with a hit are over-represented: about 4.8% of the library has one in this group of screens.
T cruzi repl = inhibitors of intracellular T. cruzi growth, primary screen, luminescence, NIH3T3 host cells; inhibition, % (no concentration beside the values); T. cruzi beta-gal in NIH3T3, 90 h; 300,000 compounds, 1.4% hits;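 active = mean inhibition across valid replicates above about 55%, limit read from the data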;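 also: signal also drops with host cell toxicity which is not excluded here; 0% = plate median of DMSO wells and 100% = zero luminescence signal; higher percent means less beta-gal luminescence so fewer parasites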
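compound dosing = single 50 nL compound addition per well in DMSO | material = NIH/3T3 host cells with β-galactosidase reporter T. cruzi | input = 5,000 host fibroblasts per well | timing = ≥90 h infection period, 3 h prior cell attachment | read-out basis = percent inhibition of parasite-derived β-gal signal | detection = GalScreen β-gal luminescence, detergent lysis, 60 min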
SUMO Mot1 rescue = yeast Mot1-301 growth rescue at high temperature, primary screen, SUMOylation pathway inhibitor project, S. cerevisiae, ATP luminescence, 38.5C; S. cerevisiae Mot1-301 growth rescue; percent above DMSO median, 100 means doubled; growth rescue, % at 18.8 µM; 320,000 compounds, 1% hits; AID 2716, 2010;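 active = every valid replicate shows activation above 250% relative to neutral control wells; inactive = the rest, any valid replicate at or below 250%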;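 also: OY570 slx delta 5 strain wells were the positive control but not used for scaling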
CSC inhib = cancer stem cell viability inhibitors, primary screen, luminescence; inhibition, % at 7.5 µM; 300,000 compounds, 1.1% hits; cancer stem cell-like cells viability; in the data active = inhibition above about 75%; tested in HMLE shEcad cells
WT yeast gro inh = growth inhibition of WT strain, primary screen, mitochondrial fusion inhibitor project, WT and mutant strains, chemical genetic; 190,000 compounds, 2.1% hits; mitochondrial fusion phenotypic screen; AID 1362, 2008; inhibition, % at 10 µM; in the data active = inhibition above about 58%; tested in S. cerevisiae
Efflux pump inh = inhibitors of Candida efflux pumps in yeast, primary screen, S. cerevisiae, Nile Red, multiplex; 330,000 compounds, 0.44% hits; S. cerevisiae Candida pump triplex; inhibition, % at 10 µM; AID 485275, 2010;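 active = plate passing quality check with inhibition over a set limit, or well fluorescence over plate mean plus 4 SD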;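 also: Nile Red retained in pooled yeast measured as flow cytometry median fluorescence; 0% = buffer negative control and 100% = Enniatin B positive control; higher means more Nile Red kept so more efflux inhibition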
Beta cell apopt = inhibitors of cytokine-induced beta cell apoptosis, primary screen, luminescence; INS-1E cytokine-induced death, ATP luminescence, 48 h; percent of positive-control rescue, neutral wells zero; protection from apoptosis, % (concentration not given with the values); 300,000 compounds, 0.8% hits; AID 435005, 2010;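 active = Every replicate reaches about 75%, or at least half do and their mean reaches it too, limit read from the data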;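 also: 0% = cytokine-treated negative control wells and 100% = positive control rescue; higher means more ATP so stronger rescue from cytokine killing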
* hit, by the source's call.

CC(C)CCNC(=O)C(c1cccnc1)N(Cc1ccccc1)C(=O)Cn1nnc2ccccc21 (stereo unspecified) was read as T cruzi repl 56.5*, SUMO Mot1 rescue 164.0, Efflux pump inh 0.5 and Beta cell apopt -2.2.
`COc1ccc(C2CC(c3ccccc3)=NN2C(=O)COC(=O)c2cccc(S(=O)(=O)N3CCOCC3)c2)cc1` (stereo unspecified) gave T cruzi repl 72.3*, SUMO Mot1 rescue -16.1, CSC inhib -2.3, WT yeast gro inh -11.6, Efflux pump inh 0.8 and Beta cell apopt 12.6.
For Cc1nn(Cc2ccc(Cl)c(Cl)c2)c(C)c1NC(=O)c1cn(-c2ccccc2)nc1-c1ccccc1 the results were T cruzi repl 60.7*, SUMO Mot1 rescue -16.3, CSC inhib 18.3, WT yeast gro inh 15.0, Efflux pump inh 0.1 and Beta cell apopt -13.7.
CC(C)(C)c1nn(-c2ccccc2)c2[nH]c(=O)c(C=O)cc12 was read as T cruzi repl 3.2, SUMO Mot1 rescue 7.2, CSC inhib 87.6*, Efflux pump inh -0.1 and Beta cell apopt -22.9.
For CCCS(=O)(=O)c1nc(S(=O)(=O)c2ccc(C)cc2)c(N2CCN(CC)CC2)s1 the results were T cruzi repl 7.8, SUMO Mot1 rescue -14.7, CSC inhib 7.9, Efflux pump inh 0.1 and Beta cell apopt -2.2.
For CS(=O)(=O)N(CC(=O)NCCc1ccccc1)c1cccc([N+](=O)[O-])c1 the results were T cruzi repl -14.8, CSC inhib 0.4, WT yeast gro inh -1.2, Efflux pump inh 0.0 and Beta cell apopt -4.4.
COC(=O)C1=C(C)NC(C)=C(C(=O)OC)C1c1cn(-c2ccccc2)nc1-c1ccco1 was read as T cruzi repl 36.9, SUMO Mot1 rescue -6.0, CSC inhib 4.3, Efflux pump inh 0.2 and Beta cell apopt -0.3.
Screening CCOc1ccc(-c2cc(NC(=O)Cn3ncc4c3-c3ccccc3OC4)on2)cc1OCC returned T cruzi repl 3.1, SUMO Mot1 rescue 16.2, CSC inhib 36.0, WT yeast gro inh 8.8, Efflux pump inh 0.2 and Beta cell apopt 12.2.
`O=C(COc1c(F)c(F)c(C(F)(F)F)c(F)c1F)Nc1ccc(N2CCOCC2)c(Cl)c1` gave T cruzi repl 15.5, SUMO Mot1 rescue 66.6, CSC inhib 31.6, WT yeast gro inh 69.7*, Efflux pump inh 0.0 and Beta cell apopt 4.7.
For C/C(=N\NC(=O)C(=O)Nc1ccc(C)c(Cl)c1)c1ccncc1 the results were T cruzi repl -80.0, SUMO Mot1 rescue 61.8, CSC inhib -11.4, WT yeast gro inh 10.4, Efflux pump inh 0.1 and Beta cell apopt 21.2.
`COc1ccccc1-c1sc2cc3c(cc2c1-c1ccc(O)cc1)OCO3` gave SUMO Mot1 rescue 44.6, Efflux pump inh -0.2 and Beta cell apopt -9.3.
For O=C1c2cccc3cccc(c23)C(=O)N1c1nccs1 the results were SUMO Mot1 rescue -15.2, WT yeast gro inh 19.1, Efflux pump inh -0.2 and Beta cell apopt 7.4.
For Nn1c(-c2ccc(O)cc2)nnc1-c1ccc(O)cc1 the results were T cruzi repl inconclusive, SUMO Mot1 rescue -13.4, CSC inhib -18.2, Efflux pump inh -0.1 and Beta cell apopt -2.6.
For COc1ccc(/C=C2\Oc3cc(OCC(=O)N4CC(O)C[C@H]4C(=O)O)ccc3C2=O)cc1OC (stereo partly specified) the results were T cruzi repl -11.5, SUMO Mot1 rescue 243.8, CSC inhib -6.0, Efflux pump inh 0.0 and Beta cell apopt -0.6.
O=c1c2ccccc2nc(SCc2ccccc2Cl)n1Cc1ccccc1 was read as T cruzi repl 38.4, SUMO Mot1 rescue -19.2, CSC inhib 16.2, WT yeast gro inh 69.0*, Efflux pump inh 0.2 and Beta cell apopt 8.8.
For O=C(Oc1ccc(Cl)c2cccnc12)c1cccc([N+](=O)[O-])c1 the results were T cruzi repl -3.2, SUMO Mot1 rescue 25.3, CSC inhib 107.8*, WT yeast gro inh 13.2, Efflux pump inh -0.1 and Beta cell apopt 2.1.
For COc1ccc(C(=O)NCCS(=O)(=O)N2CCc3ccccc3C2)cc1 the results were T cruzi repl -14.6, SUMO Mot1 rescue 530.3*, CSC inhib -4.6 and Efflux pump inh -0.3.

High-throughput results: PubChem BioAssay, several laboratories
